This is a sample that favours compounds with a hit; in the whole collection about 1.1% have one here.
NR2E3 ag-1 = inhibitors of NR2E3-RetCOR corepressor binding, primary screen, NR2E3 agonist project, biochemical, TR-FRET, GST-NR2E3, biotin-RetCOR. Photoreceptor-specific nuclear receptor (Homo sapiens), Q9Y5X4. 1536-well. inhibition of corepressor binding, % at 4.78 µM. 320,000 tested, 0.12% active;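 active = percent inhibition above the cutoff of mean plus 3 SD of all tested compounds, set per screening campaign, cut at about 20% in these data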
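Assay system: NR2E3–RetCOR corepressor complex. Quantity: 1.35 nM GST-NR2E3. Buffer or medium: pH 7.5 Tris-based buffer. Reagent: biotinylated RetCOR corepressor at 7 nM final. Schedule: 5 h at 4 °C. Detection: TR-FRET, emission read at 617 and 671 nm. Replicates: one well per compound, singlicate testing.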
MT1-MMP act inh = blockers of MT1-MMP proenzyme processing, primary screen, HT1080 RFP-PRO-GFP cells, GFP/RFP fluorescence; AID 651647, 2012; 360,000 tested, 0.061% active; Matrix metalloproteinase-14 (Homo sapiens), P50281; GFP/RFP ratio fluorescence, overnight; percent of plate control window, DMSO zero; GFP/RFP ratio change, % at 20 µM;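 active = GFP/RFP ratio change of at least 30% with cell ATP level not reduced by more than half and red fluorescence within 50% of control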
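Compound: 20 µM single dose, 1% DMSO / System: HT1080 RFP-PRO-GFP cells / Controls: DMSO and RFP-L50D-GFP cell wells / Read-out basis: GFP/RFP fluorescence ratio / Schedule: overnight compound exposure at 37 °C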
DAGLB inh = DAGLB lipase inhibitors, primary screen, biochemical, fluorescence, HTS; Diacylglycerol lipase-beta (Homo sapiens), Q8NCG7; HEK293T DAGLB membrane lysate, EnzChek fluorogenic substrate; inhibition, % at 5.17 µM; 340,000 tested, 0.059% active; in the data active = inhibition above about 34%
Target sequence (Q8NCG7 whole entry, looked up): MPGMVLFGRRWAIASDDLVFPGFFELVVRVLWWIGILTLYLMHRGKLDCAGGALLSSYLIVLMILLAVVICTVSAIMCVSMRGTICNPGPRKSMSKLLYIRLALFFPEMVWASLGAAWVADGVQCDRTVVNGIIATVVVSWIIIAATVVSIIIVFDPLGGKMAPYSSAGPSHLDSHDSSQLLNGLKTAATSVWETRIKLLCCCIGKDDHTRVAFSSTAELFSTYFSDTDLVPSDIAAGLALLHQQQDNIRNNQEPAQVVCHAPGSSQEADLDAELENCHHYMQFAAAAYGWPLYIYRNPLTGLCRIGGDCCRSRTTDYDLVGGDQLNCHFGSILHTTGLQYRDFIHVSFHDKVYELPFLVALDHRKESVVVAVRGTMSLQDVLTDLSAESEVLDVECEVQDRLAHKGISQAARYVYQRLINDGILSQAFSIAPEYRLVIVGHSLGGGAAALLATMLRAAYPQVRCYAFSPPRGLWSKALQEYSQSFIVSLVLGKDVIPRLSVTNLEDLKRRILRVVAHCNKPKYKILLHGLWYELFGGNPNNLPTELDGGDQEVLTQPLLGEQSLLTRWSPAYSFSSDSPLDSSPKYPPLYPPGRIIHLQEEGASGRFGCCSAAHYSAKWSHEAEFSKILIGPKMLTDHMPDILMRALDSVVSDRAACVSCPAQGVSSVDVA
NR2E3 ag-2 = NR2E3 agonists in two-hybrid cells, primary screen, cell-based, luminescence, CHO-S, Gal4-NCOR/VP16-NR2E3. 360,000 tested, 0.35% active. Photoreceptor-specific nuclear receptor (Homo sapiens), Q9Y5X4. inhibition of corepressor binding, % at 3.98 µM. AID 602229, 2012. luciferase;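 active = inhibition above the mean of all tested compounds plus 3 SD, cut at about 70% in these data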;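 note: higher means lower luciferase signal from less NR2E3 corepressor binding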
Vif imaging = HIV Vif self-association inhibitors, primary screen, imaging, HEK293T, single point; HEK293T cells, Vif self-association by quenched fluorescence, 24 h; inhibition, % at 7.49 µM; 340,000 tested, 0.35% active; in the data active = inhibition above about 50%, passing the limit was not always enough
HCV core dimer = inhibitors of HCV core protein dimerization, primary screen, biochemical, TR-FRET, high-throughput. 300,000 tested, 0.33% active. inhibition, % at 5 µM. TR-FRET GST/Flag-core106 dimerization, 1536-well;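 active = inhibition above the mean of all tested compounds plus 3 SD, set per screening campaign, cut at about 45% in these data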
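Assay system: tagged HCV core106 pair (GST and Flag); medium: KF-containing HEPES buffer, pH 7.45, DTT, CHAPS, BSA; also added: Eu donor and XL665 acceptor anti-tag antibodies; dosing: 5 µM single dose; timing: compound-protein-antibody incubation 4 h at 22.5 °C; signal: TR-FRET 671 and 617 nm emission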
NR2E3 ag conf = NR2E3 agonist confirmation in cells, cell-based, luminescence, CHO-S two-hybrid. shares compounds with NR2E3 ag-2. CHO-S mammalian two-hybrid NR2E3-NCOR, luciferase luminescence. inhibition, % at 3.98 µM. 2,300 tested, 51% active. AID 624378, 2012;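 active = average inhibition above a cutoff equal to the mean inhibition of all tested compounds plus one SD, cut at about 70% in these data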
VP16 counter = GAL4-VP16 reporter modulators, confirmation, counter-screen for NR2E3 agonist project, cell-based, luminescence, CHO-S, high throughput; shares compounds with NR2E3 ag-2; CHO-S GAL4-VP16 luciferase reporter; inhibition, % at 3.98 µM; 2,300 tested, 29% active; AID 624379, 2012;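 active = mean inhibition above a cutoff equal to the average over all tested compounds plus one standard deviation, cut at about 70% in these data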;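 note: luciferase from a UAS reporter driven by GAL4-VP16 transactivation; higher means less reporter light so more repression of VP16 activity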
Each line names hits and unclear results; the compound was inactive in the other large screens (follow-up assays come after a bar, where shown).

O=C(c1ccc(F)cc1)N1CCC(C(=O)N2CCN(c3ncccn3)CC2)CC1	none (no result: NR2E3 ag-1, HCV core dimer)
CC(C)(C)c1ccc(-n2ncc3c2CCCC3NC(=O)CCN2CCCCC2=O)cc1 (stereo unspecified)	none | NR2E3 ag conf inactive | VP16 counter inactive
O=C(Nc1ccccc1C(=O)Nc1nnc(C(F)(F)F)s1)c1ccccc1Cl	NR2E3 ag-2 100 | NR2E3 ag conf 101 | VP16 counter 93
Fc1ccc(NC(=S)N2CCCN(c3ccc(C(F)(F)F)cn3)CC2)c(F)c1	none | NR2E3 ag conf 91 | VP16 counter 77
C=C(C)c1nc(Oc2ccccc2)nc(Oc2ccccc2)n1	none (no result: NR2E3 ag-1, HCV core dimer)
CN(C)S(=O)(=O)Oc1cccc(C(=O)Nc2ccc(Cl)cc2)c1	none | NR2E3 ag conf inactive | VP16 counter inactive
O=S(=O)(c1ccc2oc3ccccc3c2c1)N1CCCC1	none
O=C(CCCN1C(=O)NC2(CCCC2)C1=O)NCc1ccccc1	none (no result: HCV core dimer)
CCc1cc(OCCCSc2nc(C)cc(=O)[nH]2)ccc1Cl	none | NR2E3 ag conf 76 | VP16 counter inactive
CC(O)(c1cccnc1)c1nc(-c2cccc(F)c2)cs1 (stereo unspecified)	none (no result: NR2E3 ag-1, DAGLB inh, HCV core dimer)
O=C(Cc1ccc(Br)cc1)Nc1ncc([N+](=O)[O-])s1	NR2E3 ag-2 72 | NR2E3 ag conf 97 | VP16 counter inactive
Cc1ccc(-n2nnnc2SCn2nnc3ccccc3c2=O)c(C)c1	NR2E3 ag-2 92 | NR2E3 ag conf 89 | VP16 counter 72
CCCOc1ccc(OCC(=O)c2[nH]c(C)c(C(C)=O)c2C)cc1	NR2E3 ag-2 79.0 | NR2E3 ag conf 93.9 | VP16 counter 77.8
CCc1ccc(C(C)NC(=S)NC2CCCCC2)cc1 (stereo unspecified)	none (no result: NR2E3 ag-1, Vif imaging, HCV core dimer)
Cc1ccc(/C=C2\SC(=S)N(CCCC(=O)NNC(=O)c3ccccc3O)C2=O)cc1	none | NR2E3 ag conf inactive | VP16 counter 73
CCCC(=O)c1c(NC(C)C)cc(C)oc1=O	none (no result: MT1-MMP act inh)
COc1ccc2c(CC(=O)Nc3ncc(C)s3)coc2c1	none | NR2E3 ag conf 96 | VP16 counter inactive
CC(C)(C)C(=O)N1CCN(c2ccc(NC(=O)c3ccc([N+](=O)[O-])o3)cc2)CC1	none
Cc1cc(=O)[nH]c(SCCCOc2ccccc2Cl)n1	none
O=C(CN(Cc1ccc(Br)cc1)S(=O)(=O)c1ccccc1)NCc1cccnc1	none
CC(=O)c1ccc(S(=O)(=O)N2CCN(c3ccnc4cc(Cl)ccc34)CC2)cc1	none (no result: NR2E3 ag-1, HCV core dimer) | NR2E3 ag conf inactive | VP16 counter inactive
O=C(CCCN1C(=O)/C(=C/c2ccc3c(c2)OCO3)SC1=S)Nc1cccc(C(=O)O)c1	none | NR2E3 ag conf inactive | VP16 counter inactive
Cc1sc2ncnc(NCC3CCCO3)c2c1C (stereo unspecified)	none
CC(=O)C1=C(c2ccc(Br)cc2)C(=O)c2ccccc2C1=O	NR2E3 ag-2 103 | NR2E3 ag conf 99 | VP16 counter 92
CC(=O)Oc1cccc(Nc2ncnc3ccccc23)c1	none
COc1ccc(CCNc2nc(-c3ccccn3)cs2)cc1OC	none | NR2E3 ag conf inactive | VP16 counter inactive
CCCCCCC[C@@H](C/C=C/CCC(=O)N(C)C/C(=C/Cl)C/C(=C\C(=O)N1C[C@H](O)CC1=O)OC)OC	none (no result: NR2E3 ag-1, HCV core dimer) | NR2E3 ag conf inactive | VP16 counter inactive
Cc1nc(NCCc2ccc(S(N)(=O)=O)cc2)c2c(C)c(C)sc2n1	none (no result: Vif imaging) | NR2E3 ag conf 73 | VP16 counter inactive
CCCn1c(=O)[nH]c(=O)c2c1nc(-c1ccc(C#N)cc1)n2CCOC	none
O=C(NCc1cccnc1)/C(=C\c1ccc(-c2ccc(Br)cc2)o1)S(=O)(=O)c1ccccc1	NR2E3 ag-2 93.4 | NR2E3 ag conf inactive | VP16 counter inactive
CC1SC(=S)N(c2ccc(N(C)C)cc2)C1=O (stereo unspecified)	none
COC(=O)[C@@]12C[C@@H](CC(=O)NCCC(C)C)C(=O)N(Cc3cccc4ccccc34)C1=CCC(C)(C)C2	none (no result: NR2E3 ag-1, DAGLB inh, NR2E3 ag-2, Vif imaging, HCV core dimer)
Nc1nc(-c2ccccn2)nc(N)c1Cc1ccc(Cl)cc1Cl	NR2E3 ag-2 91 | NR2E3 ag conf 100 | VP16 counter inactive
O=[N+]([O-])c1ccc(CNCc2cc(Cl)ccc2O)cc1	none
COc1ccccc1N(CC(O)Cn1ccnc1C)S(=O)(=O)c1ccccc1 (stereo unspecified)	none
CC(=O)N1c2ccc(S(=O)(=O)NCCC(=O)N(C)Cc3ccccc3)cc2CC1C (stereo unspecified)	none
CCSc1nsc(NC(=O)Nc2cccc(F)c2)n1	NR2E3 ag-2 93 | NR2E3 ag conf 99 | VP16 counter 84
O=C1CCCN1c1ccc(S(=O)(=O)NCCOc2ccccc2)cc1	none (no result: Vif imaging) | NR2E3 ag conf inactive | VP16 counter inactive
CC(=NNC(=S)Nc1ccc(C)cc1)c1ccccn1	NR2E3 ag-2 71 (no result: NR2E3 ag-1, HCV core dimer) | NR2E3 ag conf inactive | VP16 counter inactive
CCc1ccc(CNC(=O)C2CCCN(c3nn4c(=O)cc(C)nc4s3)C2)cc1 (stereo unspecified)	none
CCCCn1c(N)c(N(CC(C)C)C(=O)CC2CCCCC2)c(=O)[nH]c1=O	none
COc1cnc(-c2ccccn2)nc1Oc1c(C)cccc1C	none | NR2E3 ag conf inactive | VP16 counter inactive
Cc1ccc(NC(=O)COCC(=O)Nc2ccc(F)cc2)cc1	none
Cn1cc(CNCc2ccc(OC(F)(F)F)cc2)c(-c2ccc3c(c2)OCCO3)n1	NR2E3 ag-2 75.8 | NR2E3 ag conf 90.5 | VP16 counter 78.6
O=C(/C=C/[C@H]1O[C@@H](n2ccc(=O)[nH]c2=O)[C@H](O)[C@@H]1O)NCCCc1ccccc1	none (no result: NR2E3 ag-1, DAGLB inh, HCV core dimer)
COC(=O)CCSC(=S)N1CCOCC1	none
